Test results reported in ChEMBL document CHEMBL3232971, “Synthesis and in vitro evaluation of 12-(substituted aminomethyl) berberrubine derivatives as anti-diabetics” (2014).
Active and inactive are the calls of the source. No cut-off for these calls is given here.

What was measured:
3T3-L1 [1] = experiment: Reversal of high glucose-induced insulin resistance in mouse 3T3L1 cells; format: functional, cell-based
Procedure, shortened: (§1)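 Mouse 3T3-L1 preadipocytes were grown in high-glucose DMEM with 10% FBS and phenol red. At 90% confluence they were differentiated for 4 days with FBS, insulin, dexamethasone and IBMX. Cells were replated and kept 2 days in FBS medium. Insulin resistance was induced over 4 days with low insulin and high dexamethasone. Cells were then treated with sample in phenol red-free high-glucose DMEM, at three concentrations. Controls were normal differentiated cells (blank) and untreated insulin-resistant cells (negative); rosiglitazone was the positive control.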

3T3-L1 [2] = experiment: Reversal of high glucose-induced insulin resistance in mouse 3T3L1 cells assessed as relative sensitization rate at 10 umol/ml relative to rosiglitazone; format: functional; procedure, shortened: as §1
3T3-L1 [3] = experiment: Reversal of high glucose-induced insulin resistance in mouse 3T3L1 cells assessed as relative sensitization rate at 1 umol/ml relative to rosiglitazone; format: functional; procedure, shortened: as §1
3T3-L1 [4] = experiment: Reversal of high glucose-induced insulin resistance in mouse 3T3L1 cells assessed as relative sensitization rate at 0.10 umol/ml relative to rosiglitazone; format: functional; procedure, shortened: as §1
L6 [5] = experiment: Increase in glucose transport in rat L6 cells assessed as sensitization rate at 10 umol/ml; format: functional
Procedure, shortened: (§2)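 Rat L6 myoblasts were grown 24 h in high-glucose DMEM with 10% FBS and phenol red. They were differentiated to myotubes in high-glucose DMEM with 2% FBS for 6–8 days, with medium changed every 48 h. Cells were then starved serum-free overnight, and 4–6 h without serum or glucose. Samples were added in serum-free DMEM with 20 mmol glucose for 16–24 h. Supernatant glucose was read by kit at OD 490 nm. Sensitization rate = (negative OD − sample OD)/(negative OD − blank OD) × 100%, tested at two concentrations.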

L6 [6] = experiment: Increase in glucose transport in rat L6 cells assessed as sensitization rate at 1 umol/ml; format: functional; procedure, shortened: as §2
3T3-L1 [7] = experiment: Reversal of high glucose-induced insulin resistance in mouse 3T3L1 cells assessed as insulin sensitization relative to rosiglitazone; format: functional; procedure, shortened: as §1
3T3-L1 [8] = experiment: Reversal of high glucose-induced insulin resistance in mouse 3T3L1 cells at 1 umol/ml; format: functional, cell-based; procedure, shortened: as §1

Row | Compound | Activity (3T3-L1 [1]) | Activity (3T3-L1 [2]) [%] | Activity (3T3-L1 [3]) [%] | Activity (3T3-L1 [4]) [%] | Activity (L6 [5]) [%] | Activity (L6 [6]) [%] | fold change (FC) (3T3-L1 [7]) | Activity (3T3-L1 [8])
1 | COc1cc(CN2CCOCC2)c2cc3[n+](cc2c1O)CCc1cc2c(cc1-3)OCO2.[Cl-] | Dose-dependent effect | 115.14 | 68.72 | 28.22 | 57.22 | 26.16 | – | –
2 | COc1cc(CN(Cc2ccccc2)Cc2ccccc2)c2cc3[n+](cc2c1O)CCc1cc2c(cc1-3)OCO2.[Cl-] | – | 65.58 | -9.51 | -17.34 | 70.02 | 28.39 | – | –
3 | COc1cc(CN(c2ccccc2)c2ccccc2)c2cc3[n+](cc2c1O)CCc1cc2c(cc1-3)OCO2.[Cl-] | – | 96.66 | 62.08 | 33.38 | 53.05 | 12.43 | – | –
4 | COc1ccc2cc3[n+](cc2c1OC)CCc1cc2c(cc1-3)OCO2.[Cl-] [BERBERINE CHLORIDE] | – | 74.23 | 13.27 | -2.93 | 43.28 | 21.3 | – | –
5 | COc1cc(CN2CCN(C(=O)OC(C)(C)C)CC2)c2cc3[n+](cc2c1O)CCc1cc2c(cc1-3)OCO2.[Cl-] | Dose-dependent effect | 107.3 | 3.14 | -43.33 | 52.51 | 23.32 | – | –
6 | COc1cc(CN2CCN(C)CC2)c2cc3[n+](cc2c1O)CCc1cc2c(cc1-3)OCO2.[Cl-] | Dose-dependent effect | 126.29 | 90.23 | -1.09 | 48.55 | 41.9 | 1.26 | Active
7 | COc1cc(CN(C)C)c2cc3[n+](cc2c1O)CCc1cc2c(cc1-3)OCO2.[Cl-] | – | 51.59 | -17.72 | -16.79 | 78.5 | 51.3 | – | –
8 | CCN(CC)Cc1cc(OC)c(O)c2c[n+]3c(cc12)-c1cc2c(cc1CC3)OCO2.[Cl-] | – | 75.63 | 23.48 | 2.03 | 48.83 | 5.81 | – | –
9 | COc1cc(CN(C(C)C)C(C)C)c2cc3[n+](cc2c1O)CCc1cc2c(cc1-3)OCO2.[Cl-] | Dose-dependent effect | 112.25 | 28.02 | -64.34 | 46.08 | 17.97 | – | –
10 | COc1cc(CN2CCCC2)c2cc3[n+](cc2c1O)CCc1cc2c(cc1-3)OCO2.[Cl-] | – | 73.15 | -12.1 | -22.09 | 40.73 | 7.95 | – | –
11 | COc1cc(CN2CCCCC2)c2cc3[n+](cc2c1O)CCc1cc2c(cc1-3)OCO2.[Cl-] | Dose-dependent effect | 102.93 | 41.02 | 8.33 | 43.53 | 15.78 | – | –
